From ChEMBL document CHEMBL1629657, “In vitro antimicrobial activity of a new cephalosporin, ceftaroline, and determination of quality control ranges for MIC testing” (2009)

Key:
Assay type in all cases: functional
Providencia stuartii = experiment: Antimicrobial activity against Proteus stuartii by broth microdilution method
How it was run: (§1)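 Clinical isolates were tested by CLSI broth microdilution in unsupplemented cation-adjusted Mueller-Hinton broth. The read-out was the MIC, reported as MIC90 (μg/ml) per species or phenotypic group. Ceftriaxone, levofloxacin and imipenem were run in parallel as comparators.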

Proteus vulgaris = experiment: Antimicrobial activity against Proteus vulgaris by broth microdilution method; how it was run: as §1
Serratia marcescens = experiment: Antimicrobial activity against Serratia marcescens by broth microdilution method; how it was run: as §1
Shigella sp. = experiment: Antimicrobial activity against Shigella spp. by broth microdilution method; how it was run: as §1
Salmonella sp. = experiment: Antimicrobial activity against Salmonella spp. by broth microdilution method; how it was run: as §1
Burkholderia cepacia = experiment: Antimicrobial activity against Burkholderia cepacia by broth microdilution method; how it was run: as §1
Pseudomonas aeruginosa [1] = experiment: Antimicrobial activity against Pseudomonas aeruginosa by broth microdilution method; how it was run: as §1
Pseudomonas aeruginosa [2] = experiment: Antimicrobial activity against multidrug resistant Pseudomonas aeruginosa by broth microdilution method
How it was run: (§2)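 Isolates of the stated resistance phenotype were tested by CLSI broth microdilution in unsupplemented cation-adjusted Mueller-Hinton broth. Ceftaroline was compared with ceftriaxone, levofloxacin and imipenem. Activity was expressed as MICs (MIC90 in μg/ml).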

[3] = tested on: Stenotrophomonas maltophilia; experiment: Antimicrobial activity against Stenotrophomonas maltophilia by broth microdilution method; how it was run: as §1
Moraxella catarrhalis = experiment: Antimicrobial activity against Moraxella catarrhalis by broth microdilution method; how it was run: as §1
Haemophilus influenzae [4] = experiment: Antimicrobial activity against beta-lactamase-negative Haemophilus influenzae by broth microdilution method
How it was run: (§3)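 CLSI broth microdilution in Haemophilus test medium (cation-adjusted Mueller-Hinton base) against clinical H. influenzae isolates of the stated phenotype. Ceftaroline was compared with ceftriaxone, levofloxacin and imipenem. Activity was expressed as MICs (MIC90 in μg/ml).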

Haemophilus influenzae [5] = experiment: Antimicrobial activity against beta-lactamase-positive Haemophilus influenzae by broth microdilution method
How it was run: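 H. influenzae isolates were tested by CLSI broth microdilution using Haemophilus test medium. The MIC was read and MIC90 (μg/ml) reported for the group. Ceftriaxone, levofloxacin and imipenem served as comparators.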

Haemophilus influenzae [6] = experiment: Antimicrobial activity against beta-lactamase-negative ampicillin resistant Haemophilus influenzae by broth microdilution method; how it was run: as §3
Staphylococcus aureus [7] = experiment: Antimicrobial activity against methicillin-resistant Staphylococcus aureus by broth microdilution method; how it was run: as §2
Staphylococcus aureus [8] = experiment: Antimicrobial activity against methicillin-susceptible Staphylococcus aureus by broth microdilution method; how it was run: as §1
Staphylococcus aureus [9] = experiment: Antimicrobial activity against vancomycin-intermediate Staphylococcus aureus by broth microdilution method; how it was run: as §1
Staphylococcus aureus [10] = experiment: Antimicrobial activity against vancomycin-resistant Staphylococcus aureus by broth microdilution method; how it was run: as §2
Staphylococcus [11] = experiment: Antimicrobial activity against methicillin-resistant coagulase-negative Staphylococcus by broth microdilution method; how it was run: as §2
Staphylococcus [12] = experiment: Antimicrobial activity against methicillin-susceptible coagulase-negative Staphylococcus by broth microdilution method; how it was run: as §1
Enterococcus faecalis [13] = experiment: Antimicrobial activity against Enterococcus faecalis by broth microdilution method; how it was run: as §1
Enterococcus faecalis [14] = experiment: Antimicrobial activity against vancomycin-susceptible Enterococcus faecalis by broth microdilution method; how it was run: as §1
Enterococcus faecium [15] = experiment: Antimicrobial activity against Enterococcus faecium by broth microdilution method; how it was run: as §1
Enterococcus faecium [16] = experiment: Antimicrobial activity against vancomycin-susceptible Enterococcus faecium by broth microdilution method; how it was run: as §1
Corynebacterium jeikeium = experiment: Antimicrobial activity against Corynebacterium jeikeium by broth microdilution method; how it was run: as §1
Listeria monocytogenes = experiment: Antimicrobial activity against Listeria monocytogenes by broth microdilution method; how it was run: as §1
Streptococcus agalactiae = experiment: Antimicrobial activity against Streptococcus agalactiae by broth microdilution method
How it was run: (§4)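 Streptococcal isolates were tested by CLSI broth microdilution in cation-adjusted Mueller-Hinton broth supplemented with 3% lysed horse blood. The read-out was the MIC, with MIC90 (μg/ml) reported per group. Ceftriaxone, levofloxacin and imipenem served as comparators.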

Streptococcus pneumoniae [17] = experiment: Antimicrobial activity against levofloxacin-resistant Streptococcus pneumoniae by broth microdilution method
How it was run: (§5)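 CLSI broth microdilution in cation-adjusted Mueller-Hinton broth with 3% lysed horse blood, against streptococcal clinical isolates of the stated phenotype. Ceftaroline was compared with ceftriaxone, levofloxacin and imipenem. Activity was expressed as MICs (MIC90 in μg/ml).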

Streptococcus pneumoniae [18] = experiment: Antimicrobial activity against penicillin-resistant Streptococcus pneumoniae by broth microdilution method; how it was run: as §5
Streptococcus pneumoniae [19] = experiment: Antimicrobial activity against penicillin-intermediate Streptococcus pneumoniae by broth microdilution method; how it was run: as §5
Streptococcus pneumoniae [20] = experiment: Antimicrobial activity against penicillin-susceptible Streptococcus pneumoniae by broth microdilution method; how it was run: as §4
Streptococcus pyogenes [21] = experiment: Antimicrobial activity against macrolide-resistant Streptococcus pyogenes by broth microdilution method; how it was run: as §5
Streptococcus pyogenes [22] = experiment: Antimicrobial activity against macrolide-susceptible Streptococcus pyogenes by broth microdilution method; how it was run: as §5
Streptococcus viridans = experiment: Antimicrobial activity against Streptococcus viridans group clinical isolate by broth microdilution method; how it was run: as §4
Klebsiella aerogenes = experiment: Antimicrobial activity against ESBL-negative Enterobacter aerogenes by broth microdilution method; how it was run: as §1
Enterobacter cloacae = experiment: Antimicrobial activity against ESBL-negative Enterobacter cloacae by broth microdilution method; how it was run: as §1
Escherichia coli = experiment: Antimicrobial activity against ESBL-positive Escherichia coli by broth microdilution method; how it was run: as §1
Klebsiella pneumoniae [23] = experiment: Antimicrobial activity against ESBL-negative Klebsiella pneumoniae by broth microdilution method; how it was run: as §1
Klebsiella pneumoniae [24] = experiment: Antimicrobial activity against ESBL-positive Klebsiella pneumoniae by broth microdilution method; how it was run: as §1
Morganella morganii = experiment: Antimicrobial activity against Morganella morganii by broth microdilution method; how it was run: as §1
Proteus mirabilis = experiment: Antimicrobial activity against Proteus mirabilis by broth microdilution method; how it was run: as §1
Providencia rettgeri = experiment: Antimicrobial activity against Proteus rettgeri by broth microdilution method; how it was run: as §1

C[C@@H](O)[C@H]1C(=O)N2C(C(=O)O)=C(SCCNC=N)C[C@H]12 [IMIPENEM ANHYDROUS]
0.25 µg/mL: MIC90 (Shigella sp.) | MIC50 (Salmonella sp.) | MIC90 (Salmonella sp.) | MIC50 (Haemophilus influenzae [5]) | MIC50 (Staphylococcus aureus [7]) | MIC50 (Staphylococcus aureus [9]) | MIC50 (Staphylococcus [11]) | MIC90 (Streptococcus pneumoniae [17]) | MIC50 (Enterobacter cloacae) | MIC90 (Escherichia coli) | MIC50 (Klebsiella pneumoniae [23]) | MIC90 (Klebsiella pneumoniae [24])
8 µg/mL: MIC50 (Burkholderia cepacia) | MIC50 (Pseudomonas aeruginosa [2])
0.12 µg/mL: MIC (Shigella sp.) | MIC50 (Shigella sp.) | MIC90 (Streptococcus viridans) | MIC50 (Escherichia coli) | MIC50 (Klebsiella pneumoniae [24])
0.015 µg/mL: MIC (Staphylococcus aureus [8]) | MIC50 (Staphylococcus aureus [8]) | MIC (Staphylococcus [12]) | MIC50 (Staphylococcus [12]) | MIC (Streptococcus agalactiae) | MIC50 (Streptococcus agalactiae) | MIC90 (Streptococcus agalactiae) | MIC (Streptococcus pneumoniae [20]) | MIC50 (Streptococcus pneumoniae [20]) | MIC90 (Streptococcus pneumoniae [20]) | MIC (Streptococcus pyogenes [21]) | MIC50 (Streptococcus pyogenes [21]) | MIC90 (Streptococcus pyogenes [21]) | MIC (Streptococcus pyogenes [22]) | MIC50 (Streptococcus pyogenes [22]) | MIC90 (Streptococcus pyogenes [22]) | MIC (Streptococcus viridans) | MIC50 (Streptococcus viridans)
> 32 µg/mL: MIC50 [3] | MIC90 [3] | MIC90 (Staphylococcus aureus [9]) | MIC50 (Enterococcus faecium [15]) | MIC90 (Enterococcus faecium [15]) | MIC90 (Enterococcus faecium [16]) | MIC50 (Corynebacterium jeikeium) | MIC90 (Corynebacterium jeikeium)
0.5 µg/mL: MIC50 (Serratia marcescens) | MIC50 (Haemophilus influenzae [4]) | MIC90 (Haemophilus influenzae [4]) | MIC90 (Haemophilus influenzae [5]) | MIC50 (Haemophilus influenzae [6]) | MIC50 (Streptococcus pneumoniae [18]) | MIC90 (Enterobacter cloacae) | MIC90 (Klebsiella pneumoniae [23])
2 µg/mL: MIC50 (Providencia stuartii) | MIC50 (Proteus vulgaris) | MIC90 (Enterococcus faecalis [13]) | MIC90 (Enterococcus faecalis [14]) | MIC50 (Proteus mirabilis) | MIC50 (Providencia rettgeri)
1 µg/mL: MIC90 (Serratia marcescens) | MIC (Pseudomonas aeruginosa [1]) | MIC50 (Pseudomonas aeruginosa [1]) | MIC90 (Haemophilus influenzae [6]) | MIC (Staphylococcus aureus [10]) | MIC50 (Enterococcus faecalis [13]) | MIC50 (Enterococcus faecalis [14]) | MIC90 (Streptococcus pneumoniae [18]) | MIC50 (Klebsiella aerogenes) | MIC90 (Klebsiella aerogenes)
4 µg/mL: MIC90 (Providencia stuartii) | MIC90 (Proteus vulgaris) | MIC50 (Enterococcus faecium [16]) | MIC50 (Morganella morganii) | MIC90 (Morganella morganii) | MIC90 (Proteus mirabilis) | MIC90 (Providencia rettgeri)
0.06 µg/mL: MIC50 (Moraxella catarrhalis) | MIC90 (Moraxella catarrhalis) | MIC50 (Listeria monocytogenes) | MIC90 (Listeria monocytogenes) | MIC90 (Streptococcus pneumoniae [19])
32 µg/mL: MIC90 (Burkholderia cepacia) | MIC90 (Staphylococcus aureus [7]) | MIC90 (Staphylococcus [11])
0.03 µg/mL: MIC90 (Staphylococcus aureus [8]) | MIC90 (Staphylococcus [12]) | MIC50 (Streptococcus pneumoniae [17]) | MIC50 (Streptococcus pneumoniae [19])
16 µg/mL: MIC90 (Pseudomonas aeruginosa [1]) | MIC90 (Pseudomonas aeruginosa [2])
